The term % inhibition denotes the drop in the measured response relative to a control, in per cent. As usually defined, the IC50 is the point on the concentration scale where inhibition reaches its midpoint.

The text below walks through data of article PMC8385540 (Journal of natural products, 2013).

Assay [1] deals with human cannabinoid CB2 receptor (Homo sapiens, UniProt P34972). As to the kind of experiment: Plate-based assay, inhibition of CB2 receptor internalization. It is filed as cell-based. Put shortly: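 CHO cells stably expressing human CB2, seeded at 2.0 × 10^5 cells/mL in 96-well plates, grown 24 h in DMEM/F12 with 10% FBS. Preincubated 1 h with twofold serial dilutions of test compound (top 10 μM; DMSO <0.1% final), then 1 h with 2 nM [3H]-CP 55,940. Washed, NaOH-lysed, scintillation counted, and normalized to no-compound uptake. IC50 from sigmoid nonlinear fit, means ± SE (n = 6). JD5037 as positive control.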
Chain of human cannabinoid CB2 receptor (P34972 whole entry): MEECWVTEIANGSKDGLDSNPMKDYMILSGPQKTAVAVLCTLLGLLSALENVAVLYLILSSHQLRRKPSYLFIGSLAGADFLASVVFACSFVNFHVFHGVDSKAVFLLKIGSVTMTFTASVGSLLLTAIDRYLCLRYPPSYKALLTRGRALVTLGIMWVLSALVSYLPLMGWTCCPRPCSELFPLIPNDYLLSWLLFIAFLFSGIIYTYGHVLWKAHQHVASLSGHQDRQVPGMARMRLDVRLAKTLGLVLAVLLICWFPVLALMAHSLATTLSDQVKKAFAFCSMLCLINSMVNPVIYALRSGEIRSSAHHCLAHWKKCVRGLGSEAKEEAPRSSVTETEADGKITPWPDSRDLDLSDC

A further assay concerns FSH receptor. The note with it: previously reported; cited from earlier work.
Assay [2] deals with human cannabinoid CB1 receptor (Homo sapiens, UniProt P21554). As to the kind of experiment: Plate-based assay, inhibition of CB1 receptor internalization. It is filed as cell-based.
Chain of human cannabinoid CB1 receptor (P21554 whole entry): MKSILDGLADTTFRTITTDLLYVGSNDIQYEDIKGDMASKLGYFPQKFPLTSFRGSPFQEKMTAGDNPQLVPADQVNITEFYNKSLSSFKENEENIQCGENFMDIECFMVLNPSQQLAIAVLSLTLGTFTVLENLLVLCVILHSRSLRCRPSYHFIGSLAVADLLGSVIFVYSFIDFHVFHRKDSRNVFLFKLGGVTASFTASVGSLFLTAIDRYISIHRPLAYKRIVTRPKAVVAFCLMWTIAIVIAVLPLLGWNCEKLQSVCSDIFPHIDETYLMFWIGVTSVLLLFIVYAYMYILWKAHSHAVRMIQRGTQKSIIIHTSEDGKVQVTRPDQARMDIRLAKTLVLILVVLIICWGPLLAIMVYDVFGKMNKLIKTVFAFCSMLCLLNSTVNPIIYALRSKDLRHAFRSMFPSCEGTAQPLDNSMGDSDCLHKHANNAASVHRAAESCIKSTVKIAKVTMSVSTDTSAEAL
The next assay concerns the target T1, RXFP3 (Homo sapiens, UniProt Q9NSD7).
T1 sequence (Q9NSD7 1-469): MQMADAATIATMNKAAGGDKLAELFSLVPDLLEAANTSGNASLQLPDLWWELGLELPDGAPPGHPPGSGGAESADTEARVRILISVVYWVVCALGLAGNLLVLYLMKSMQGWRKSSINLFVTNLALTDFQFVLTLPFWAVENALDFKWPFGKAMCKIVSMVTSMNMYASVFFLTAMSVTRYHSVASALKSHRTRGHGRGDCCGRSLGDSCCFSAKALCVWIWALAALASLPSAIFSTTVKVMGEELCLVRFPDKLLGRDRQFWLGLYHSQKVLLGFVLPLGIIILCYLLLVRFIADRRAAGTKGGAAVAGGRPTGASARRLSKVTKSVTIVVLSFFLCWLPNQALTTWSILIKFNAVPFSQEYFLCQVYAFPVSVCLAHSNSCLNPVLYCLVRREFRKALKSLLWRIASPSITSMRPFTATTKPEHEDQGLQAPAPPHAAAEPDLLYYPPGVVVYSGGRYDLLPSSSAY
As to the kind of experiment: DiscoveRX gpcrMAX panel, agonist/antagonist. It is filed as cell-based. Particulars: RXFP3, antagonist mode; negative inhibition may indicate agonist or PAM activity.

The target of another assay is HRH4 (Homo sapiens, UniProt Q9H3N8). As to the kind of experiment: DiscoveRX gpcrMAX panel, agonist/antagonist. It is filed as cell-based. The note with it: HRH4, antagonist mode; negative inhibition may indicate agonist or PAM activity.
Chain of HRH4 (Q9H3N8 whole entry): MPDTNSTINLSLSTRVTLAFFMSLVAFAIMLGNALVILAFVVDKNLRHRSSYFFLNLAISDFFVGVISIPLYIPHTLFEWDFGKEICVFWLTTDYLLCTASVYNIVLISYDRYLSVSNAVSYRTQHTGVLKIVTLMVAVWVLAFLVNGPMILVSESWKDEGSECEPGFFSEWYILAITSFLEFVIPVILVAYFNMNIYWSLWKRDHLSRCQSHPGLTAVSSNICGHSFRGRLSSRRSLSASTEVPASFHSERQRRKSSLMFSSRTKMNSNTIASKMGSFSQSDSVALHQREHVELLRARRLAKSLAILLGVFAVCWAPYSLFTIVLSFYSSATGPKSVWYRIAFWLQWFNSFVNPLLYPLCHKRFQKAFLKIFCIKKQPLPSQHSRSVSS

Turning to `CC/C=C/C/C=C\CC/C=C/C=C/C(=O)NCC(C)(C)O` [Compound 6, isobungeanool], the “antagonism of the CB2 receptor (in words)” value in assay [1] is given as “weak antagonists”.
As for `C/C=C/C=C/C=C\CC/C=C/C(=O)NCC(C)(C)O` [Compound 2, hydroXy-α-sanshool], the “fold increase in activity against the CB2 receptor, 2 vs 3” value in assay [1] (cis configuration at C-6 of 2 compared with 3) is on record as 2 fold.
Take `CCCCCc1cc(O)c2c(c1)OC(C)(C)[C@@H]1CCC(C)=C[C@@H]21` [Δ^9-tetrahydrocannabinol]: the “inhibition of the FSH receptor (in words)” value with FSH receptor is given as “specific inhibition”.
In the case of `C/C=C/C=C/C=C\CC/C=C/C=C/C(=O)NCC(C)(C)O` [Compound 4, hydroXy-γ-sanshool], the “fold more potent for CB1, 4 vs 5” value in assay [2] (C-8 cis-isomer 4 compared with 5) came to 10 fold.
Take `CC(C)[C@H](N=C(NS(=O)(=O)c1ccc(Cl)cc1)N1C[C@H](c2ccccc2)C(c2ccc(Cl)cc2)=N1)C(N)=O` [JD5037, reference compound]: the “IC50 of positive control, CB1 (in words)” value in assay [2] (positive control) is on record as “within the expected range”. The “IC50 of positive control, CB2 (in words)” value in assay [1] (positive control) is reported as “within the expected range”.
As for `C/C=C/C=C/C=C/CC/C=C/C=C/C(=O)NCC(C)C` [Compound 7, (2E,4E,8E,10E,12E)-N-isobutyl-2,4,8,10,12-tetradecapentaenamide], the “antagonistic properties against the CB1 receptor (in words)” value in assay [2] is given as “strong antagonistic properties”. Further, the “% inhibition” value on RXFP3 is given as −81%; at HRH4, −54%. Moreover, the “antagonism of the CB2 receptor (in words)” value in assay [1] was “weak antagonists”.
`CCCCCCCCC/C=C/C=C/C(=O)NCC(C)(C)O` [Compound 8, tetrahydrobungeanool] showed an IC50 in assay [1] of 1.8 nM.
